# Assay outcomes (PubChem)
# The list is not random: actives were taken first. Their share in the collection is about 3.1%.
# PAFAH2 FP inh = PAFAH2 enzyme inhibitors, primary screen, biochemical, fluorescence polarization, human; Platelet-activating factor acetylhydrolase 2, cytoplasmic (Homo sapiens), Q99487; recombinant PAFAH2, FP-rhodamine activity probe; inhibition, % at 3.39 µM; 340,000 tested, 0.99% active; AID 492956, 2010;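 active = inhibition above the mean over all tested compounds plus 3 SD, cut at about 30% in these data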;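 note: inhibitors block probe labeling of enzyme so polarization drops; 0% = enzyme with DMSO and 100% = wells lacking PAFAH2 protein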
# PAFAH1B3 inh = PAFAH1B3 enzyme inhibitors, primary screen, biochemical, fluorescence polarization, human | Platelet-activating factor acetylhydrolase IB subunit alpha1 (Homo sapiens), Q15102 | recombinant PAFAH1B3, FP-rhodamine probe | inhibition, % at 3.39 µM | 340,000 tested, 0.28% active;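 active = inhibition above the screen-wide average of all tested compounds plus 3 SD, cut at about 25% in these data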;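 note: 0% = enzyme with DMSO only and 100% = wells lacking PAFAH1B3 protein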
# pPAFAH inh = pPAFAH enzyme inhibitors, primary screen, biochemical, fluorescence polarization, human; Platelet-activating factor acetylhydrolase (Homo sapiens), Q13093; recombinant pPAFAH, FP-rhodamine probe fluorescence polarization; inhibition, % at 3.39 µM; 330,000 tested, 1.5% active; AID 463082, 2010;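 active = inhibition above the mean inhibition across the screen plus 3 SD, cut at about 25% in these data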;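 note: inhibitors block binding of the rhodamine activity-based probe so polarization drops; 0% = enzyme with DMSO and 100% = wells lacking pPAFAH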
# Target sequence (Q13093 whole entry, looked up): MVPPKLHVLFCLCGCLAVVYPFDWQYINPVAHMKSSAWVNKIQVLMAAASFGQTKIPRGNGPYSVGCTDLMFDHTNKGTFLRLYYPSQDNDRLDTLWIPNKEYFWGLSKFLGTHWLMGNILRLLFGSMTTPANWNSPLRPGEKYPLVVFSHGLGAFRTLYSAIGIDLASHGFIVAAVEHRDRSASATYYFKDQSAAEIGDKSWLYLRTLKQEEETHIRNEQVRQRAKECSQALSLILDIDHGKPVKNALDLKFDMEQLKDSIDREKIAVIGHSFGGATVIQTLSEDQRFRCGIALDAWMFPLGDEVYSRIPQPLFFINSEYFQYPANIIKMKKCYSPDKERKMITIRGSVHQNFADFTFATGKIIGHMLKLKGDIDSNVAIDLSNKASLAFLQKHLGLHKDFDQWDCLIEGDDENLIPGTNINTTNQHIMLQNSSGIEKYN
# PAFAH1B2 FP inh = PAFAH1B2 enzyme inhibitors, primary screen, biochemical, fluorescence polarization, human. 340,000 tested, 1.2% active. Platelet-activating factor acetylhydrolase IB subunit alpha2 (Homo sapiens), P68402. inhibition, % at 3.39 µM. recombinant PAFAH1B2, FP-rhodamine activity probe;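 active = inhibition above the mean of all tested compounds plus 3 SD, cut at about 24% in these data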;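 note: 0% = enzyme with DMSO and 100% = wells lacking PAFAH1B2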
# Target sequence (P68402 whole entry, looked up): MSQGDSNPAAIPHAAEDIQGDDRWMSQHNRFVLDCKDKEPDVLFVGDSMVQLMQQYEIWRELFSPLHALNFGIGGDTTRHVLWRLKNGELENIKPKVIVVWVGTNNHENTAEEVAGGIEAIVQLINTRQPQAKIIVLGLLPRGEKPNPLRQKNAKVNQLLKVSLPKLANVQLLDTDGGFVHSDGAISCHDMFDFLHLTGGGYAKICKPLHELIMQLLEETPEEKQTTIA
# Apaf1 inhib = inhibitors of human Apaf-1 apoptosome, primary screen, biochemical, DEVD-Rh110 fluorescence, uHTS. Apoptotic protease-activating factor 1 (Homo sapiens), O14727. inhibition, % at 20 µM. reconstituted apoptosome caspase-3 activity. 330,000 tested, 0.71% active; active = inhibition of at least 40% at 20 µM;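 note: plate controls were DMSO wells for no effect and DEVD-CHO caspase inhibitor wells for full effect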
#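 Material: reconstituted apoptosome with Apaf-1, cytochrome c, caspase-9, procaspase-3, dATP / Buffer or medium: pH 7.5 Hepes buffer with CHAPS, BSA, DTT / Also added: cytochrome c with DEVD-Rh110 / Schedule: compound with Apaf-1, dATP, procaspase-3 30 min, then 50 min reaction, room temperature / Technique: rhodamine 110 fluorescence at Ex 480/Em 540 nm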
# Apaf-1 inh conf = Apaf-1 inhibitors, single-dose retest, confirmation, biochemical, fluorescence, DEVD-Rh110, 20 µM; inhibition, % at 20 µM; shares compounds with Apaf1 inhib; 1,800 tested, 25% active; AID 504614, 2011; reconstituted apoptosome, caspase-3 DEVD-Rh110 fluorescence;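 active = mean inhibition of at least 40% at 20 µM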;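 note: plate controls were DMSO wells for no effect and DEVD-CHO caspase inhibitor control wells for full effect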
# Rh110 interf inh = Rh110 fluorescence interference by putative Apaf-1 inhibitors, confirmation, artefact control for Apaf-1 inhibitor project, biochemical, 20 µM | shares compounds with Apaf1 inhib | 1,800 tested, under 10 active | activation (fluorescence interference), % at 20 µM | quenched caspase reaction;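 active = signal rise of 40% or more at 20 µM, treated as a fluorescence artifact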
# Fluor interf inh = fluorescence interference of Apaf-1 inhibitor hits, dose response, artefact control for Apaf-1 inhibitor project. shares compounds with Apaf1 inhib. fluorescence interference counterscreen, Apaf-1 assay format. IC50, µM. 460 tested, under 10 active. AID 588538, 2011; call rule not given here
# * hit, by the source's call; · = no result shown.
SMILES,PAFAH2 FP inh,PAFAH1B3 inh,pPAFAH inh,PAFAH1B2 FP inh,Apaf1 inhib,Apaf-1 inh conf,Rh110 interf inh,others
Cc1c(NC(=O)CSc2nnc(C(C)N(C)C)n2-c2ccccc2)c(=O)n(-c2ccccc2)n1C (stereo not drawn),-6,2,·,0,·,·,·,
COc1ccc(C(CCN2CCCC(C)C2)c2c(OC)cc(OC)c3c(-c4ccccc4)cc(=O)oc23)cc1 (stereo not drawn),5,8,1,1,54*,26,1,
O=C1CCCC(=O)N1c1ccc(N2CCN(c3ccc([N+](=O)[O-])cc3)CC2)c([N+](=O)[O-])c1,·,·,7,·,33,·,·,
CC(C)CCNC(=O)c1ccc2nc[nH]c2c1,0,5,2,1,-6,·,·,
COc1ccc(OC)c(C2=NOC(C(=O)Nc3ccc4c(c3)OCCO4)C2)c1 (stereo not drawn),-2,2,10,-2,42*,5,1,
CC(C)=CCC1=C(OCC(=O)O)C(=O)c2ccccc2C1=O,35*,57*,12,17,95*,88*,-8,Fluor interf inh=>100
CC(C)=CCC/C(C)=C/CNC(=O)C[C@H]1C[C@H](C(=O)N2CCOCC2)[C@@]2(C)c3[nH]c4ccc(Cl)cc4c3CCN2C1=O,6,1,15,6,42*,27,10,
CCOc1ccc(NS(=O)(=O)c2cc(C(=O)NCCCN3CCOCC3)ccc2C)cc1,2,-8,5,3,65*,34,7,
CCN(CC)c1nc(N)c2c(N)nc(OC)cc2c1C#N,3,3,-2,10,46*,4,1,
COC(=O)c1cc(S(=O)(=O)NCC2CCN(Cc3cccc(Cl)c3)CC2)c[nH]1,3,0,1,6,-12,·,·,
CC(=O)Nc1c(Br)cc2c(c1Br)Cc1cc([N+](=O)[O-])ccc1-2,5,4,·,6,·,·,·,
Cc1cccc(C)c1NC(=O)C(C)Sc1nnc(C)n1CC1CCCO1 (stereo not drawn),-1,6,·,1,-1,·,·,
CC1CC(C)(C)CC2(C1)NC(=O)N(CC(=O)Nc1ccc3[nH]c(=O)[nH]c3c1)C2=O (stereo not drawn),0,2,0,5,44*,20,7,
O=C1c2ccc([N+](=O)[O-])cc2C(=O)N1c1ccc(Cl)cn1,4,3,-3,0,5,·,·,
CC1=NN(c2ccc(C)cc2C)C(=O)C1C(c1ccccc1)C1C(=O)N(c2ccc(C)cc2C)N=C1C (stereo not drawn),4,2,3,16,67*,30,5,
Cc1ccc(-c2csc3nc(SCC(=O)Nc4ccc(Cl)c(C(=O)O)c4)[nH]c(=O)c23)cc1,1,1,7,2,21,·,·,
CCn1c2ccccc2c2c3ncc4cccn4c3ccc21,-2,0,22,1,62*,19,6,
N=c1n(CC(=O)c2ccc(Br)s2)c2ccccc2n1Cc1ccccc1,3,-9,1,4,42*,23,7,
Cc1ccc(CSc2nnc(-c3cccs3)n2C)cc1,4,6,-1,4,-24,·,·,
CCOc1ccccc1NS(=O)(=O)c1c(C)[nH]c(C)c1C(=O)N1CCCCC1,1,5,2,4,3,·,·,
O=C(Nc1ccccc1N1CCCCC1)c1ccc(-c2ccc(Cl)cc2)o1,3,4,-1,1,24,·,·,
CCCCn1c(NC(=O)CC)c(C#N)c2nc3ccccc3nc21,-10,-6,1,8,11,·,·,
COc1ccc(/C=C2/C(=O)N(c3ccccc3)N=C2C)cc1,·,·,-3,·,96*,16,-2,
Cc1[nH][nH]c(=O)c1C(c1ccc(-c2ccc(F)cc2)o1)c1c(C)[nH][nH]c1=O,7,15,-3,9,72*,32,5,
O=C1CCN(Cc2ccccc2)C=C1c1ccc(Cl)cc1,0,2,5,7,47*,5,4,
SMILES,PAFAH2 FP inh,PAFAH1B3 inh,pPAFAH inh,PAFAH1B2 FP inh,Apaf1 inhib,Apaf-1 inh conf,Rh110 interf inh,others
C[C@H](CO)N1C[C@H](C)[C@H](CN(C)C)Oc2ccc(NS(=O)(=O)c3ccc(F)cc3)cc2CC1=O,1,0,17,4,-1,·,·,
COC(=O)C1=C(C)N(Cc2ccccc2)C(=NCc2ccccc2)N[C@H]1c1cccc(C(F)(F)F)c1,-2,8,1,6,65*,33,15,
Cc1ccc(C(=O)Nc2ccccn2)cc1S(=O)(=O)N1CCOCC1,13,11,1,5,43*,33,3,
O=C(c1ccc(Cn2c(=O)[nH]c3ccccc3c2=O)cc1)N1CCN(c2ccc(Cl)cc2)CC1,5,2,9,-2,41*,14,4,
Nc1ccc2ncccc2c1,6,11,1,6,86*,19,-3,
COc1cc(OC)c2ccc(=O)oc2c1C(CCN1CCCC1)c1ccc2c(c1)OCO2 (stereo not drawn),-3,13,-2,3,12,·,·,
COc1ccc(C2CC(=O)Oc3c(C(CCN4CCCC(C)C4)c4ccc(N(C)C)cc4)c(OC)cc(OC)c32)cc1 (stereo not drawn),0,11,5,11,49*,18,12,
COc1cc(/C=C2\SC(=O)N(CC(=O)Nc3ccccc3F)C2=O)cc(Cl)c1O,18,7,-1,2,0,·,·,
CC(=O)Nc1cc(C(=O)OCC(=O)c2ccc(C)cc2)ccc1C,22,2,21,6,-7,·,·,
c1ccc(CNc2nc(NCc3ccccc3)c3ccccc3n2)cc1,3,6,1,4,66*,6,0,
COc1ccc(OC)c(NC(=O)Nc2ccc3[nH]ccc3c2)c1,·,·,3,·,-9,·,·,
Cc1ccc(S(=O)(=O)N2CCN(C(=O)CN3C(=O)c4ccc([N+](=O)[O-])cc4C3=O)CC2)cc1C,5,-1,0,7,4,·,·,
CCc1ccc(OC(C)C(=O)Nc2ccc(S(=O)(=O)Nc3nccs3)cc2)cc1 (stereo not drawn),1,13,11,4,7,·,·,
Cc1ccc(OCC(=O)NC2CCCC2)c(C)c1,3,4,3,2,1,·,·,
CCOC(=O)C1=CN(Cc2ccco2)S(=O)(=O)N(CC)C1c1ccc(C(F)(F)F)cc1 (stereo not drawn),5,8,12,2,14,·,·,
